Test results published in ChEMBL document CHEMBL1140729, “Synthesis and evaluation of 2'-hydroxyethyl trans-apovincaminate derivatives as antioxidant and cognitive enhancer agents” (J Med Chem, 2008).
Active and inactive are the calls of the source. The calls are words filed in the database; no cut-off is given here.

Tests used:
Rattus norvegicus [1] = species: Rattus norvegicus; assay: Inhibition of […] lipid peroxidation in rat brain microsome; assay type: functional
How it was run: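 Rat brain microsomes (78000 g pellet) in KCl at 0.2 mg protein per ml. Medium: 50 mM Tris-HCl pH 6.8, 0.2 mM FeCl3, 1 mM KH2PO4, 0.5 mM ADP, preincubated 20 min at 37 °C ± compound. LPO started with 0.4 mM NADPH, run 20 min, stopped with TCA/HCl. TBA boiled 10 min, OD read at 535 nm. IC50 obtained by sigmoid fit of 7–9 concentrations, triplicates.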

Brain = assay: Inhibition of Fe2+-induced lipid peroxidation in rat brain homogenate; assay type: functional, tissue-based
How it was run: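 Whole rat brain homogenized in 9 vol ice-cold Krebs-Ringer/15 mM HEPES pH 7.4 with glucose, used fresh at 10 mg protein/ml. Preincubated with compound 20 min at 37 °C. LPO started with ferrous ammonium sulfate (200 µM Fe²⁺), run 20 min, stopped with TCA/HCl. TBA added to supernatant, boiled 20 min, OD read at 535 nm. IC50 obtained by sigmoid fit of 6–9 concentrations, triplicates.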

Mus musculus [2] = assay: Effect on memory improvement in NMRI mouse at 10 mg/kg by passive avoidance test; assay type: functional, organism-based; set-up: dose 10 mg/kg
How it was run: (§1)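 Male NMRI mice, 25–28 g, 10 per group. Anterograde amnesia induced by diazepam 3 mg/kg i.p. 30 min before the acquisition trial. Test compound given orally (0.1 or 10 mg/kg) 1 h before acquisition. Readout is latency to enter the dark chamber. Percent restoration P% = (T_treated+DIA − T_placebo+DIA)/(T_placebo − T_placebo+DIA) × 100.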

Mus musculus [3] = assay: Inhibition of diazepam-induced amnesia in NMRI mouse at 0.1 mg/kg, po by one-trial passive avoidance test; assay type: functional; how it was run: as §1
Mus musculus [4] = assay: Inhibition of diazepam-induced amnesia in NMRI mouse at 10 mg/kg, po by one-trial passive avoidance test; assay type: functional; how it was run: as §1
Rattus norvegicus [5] = assay: Protective effect against diazepam-induced learning-deficit in Wistar rat at 5 mg/kg, po by water labyrinth test; assay type: functional
How it was run: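 Male Wistar rats, 200–220 g, 10 per group. Diazepam 5 mg/kg i.p. in 5% Tween 80, given 30 min before the first swim. Compound given orally at 5 mg/kg 1 h before the first daily trial. Four-day water-labyrinth task with three choice points in water at 24 °C: one pretraining day, then three trials per day. Directional turning errors counted, 12 if the platform was not found in 5 min. Percent restoration calculated; ANOVA with Duncan test.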

IC50 (Rattus norvegicus [1]) | IC50 (Brain) | SMILES | Activity (Mus musculus [2]) | inhibition in vivo at 0.1 mg/kg (Mus musculus [3]) | inhibition in vivo at 10 mg/kg (Mus musculus [4]) | Activity (Rattus norvegicus [5])
3 µM | 13.4 µM | CCOC(=O)C1=C[C@@]2(CC)CCCN3CCc4c(n1c1ccccc41)[C@@H]32 |  |  |  | 
3.6 µM | 9.8 µM | CC[C@@]12C=C(C(=O)OCCOC(C)=O)n3c4c(c5ccccc53)CCN(CCC1)[C@@H]42 | Active | 79% | 100% | 
3.2 µM | 6.2 µM | Cc1cc(C(C)(C)C)c(O)c(C(C)(C)C)c1 [BUTYLATED HYDROXYTOLUENE] |  |  |  | 
> 300 µM | 238 µM | CC[C@@]12C=C(C(=O)[O-])n3c4c(c5ccccc53)CCN(CCC1)[C@@H]42.[Na+] |  |  |  | 71.3%
7 µM | 13.7 µM | CC[C@@]12C=C(C(=O)OCCO)n3c4c(c5ccccc53)CCN(CCC1)[C@@H]42 | Active | 74% | 65% | 81.1%
3.8 µM | 18.2 µM | CC[C@@]12C=C(C(=O)OCCOC(=O)c3ccccc3)n3c4c(c5ccccc53)CCN(CCC1)[C@@H]42 |  | 0% | 0% | 
3.8 µM | 15.2 µM | CC[C@]12C=C(C(=O)OCCOC(C)=O)n3c4c(c5ccccc53)CCN(CCC1)[C@H]42 | Active | 72% | 44% | 
5 µM | 21 µM | CCC(=O)OCCOC(=O)C1=C[C@]2(CC)CCCN3CCc4c(n1c1ccccc41)[C@H]32 |  | 16% | 4% | 
273 µM | 35.7 µM | Cc1c(C)c2c(c(C)c1O)CCC(C)(CCCC(C)CCCC(C)CCCC(C)C)O2 (racemic) [alpha-TOCHOPHEROL] |  |  |  | 
> 300 µM | 258 µM | CC[C@]12C=C(C(=O)O)n3c4c(c5ccccc53)CCN(CCC1)[C@H]42 |  |  |  | 
 |  | CC[C@@]12C=C(C(=O)O)n3c4c(c5ccccc53)CCN(CCC1)[C@H]42 |  |  |  | 66.7%
137 µM | 209 µM | CCOC(=O)C1=C[C@]2(CC)CCCN3CCc4c(n1c1ccccc41)[C@@H]32 [VINPOCETINE] |  | 0% | 100% | 56.6%
2.7 µM | 14.6 µM | CC[C@@]12C=C(C(=O)OCCOC(=O)c3ccc(Cl)cc3)n3c4c(c5ccccc53)CCN(CCC1)[C@@H]42 |  | 3% | 15% | 
9.1 µM | 13.6 µM | CC[C@]12C=C(C(=O)OCCO)n3c4c(c5ccccc53)CCN(CCC1)[C@H]42 | Active | 50% | 56% | 
2.7 µM | 15.7 µM | CC[C@]12C=C(C(=O)OCCOC(=O)c3ccc(Cl)cc3)n3c4c(c5ccccc53)CCN(CCC1)[C@H]42 |  |  |  | 
1.3 µM | 31.5 µM | COC1=C(OC)C(=O)C(CCCCCCCCCCO)=C(C)C1=O [IDEBENONE] |  |  |  | 
3.4 µM | 14.8 µM | CC[C@]12C=C(C(=O)OCCOC(=O)c3ccccc3)n3c4c(c5ccccc53)CCN(CCC1)[C@H]42 |  | 23% | 16% | 
4.4 µM | 15.8 µM | CCC(=O)OCCOC(=O)C1=C[C@@]2(CC)CCCN3CCc4c(n1c1ccccc41)[C@@H]32 |  | 64% | 24% | 
> 30 µM |  | CC[C@@]12C=C(C(=O)OCCO)n3c4c(c5ccccc53)CCN(CCC1)[C@H]42 |  |  |  | 80.3%
3.5 µM | 14.4 µM | CCOC(=O)C1=C[C@]2(CC)CCCN3CCc4c(n1c1ccccc41)[C@H]32 |  |  |  | 

SMILES | IC50 (Rattus norvegicus [1]) | IC50 (Brain) | Activity (Mus musculus [2]) | inhibition in vivo at 0.1 mg/kg (Mus musculus [3]) | inhibition in vivo at 10 mg/kg (Mus musculus [4]) | Activity (Rattus norvegicus [5])
O=c1c(O)c(-c2ccc(O)c(O)c2)oc2cc(O)cc(O)c12 [QUERCETIN] | 8.5 µM | 10.7 µM |  |  |  | 
